# Published values collected from several papers.
# Protocols differ between the studies behind these lines.
# Target: Muscarinic acetylcholine receptor M4 (CHRM4, Homo sapiens, UniProt P08173)
# Sequence (P08173 1-479, as in one of the studies): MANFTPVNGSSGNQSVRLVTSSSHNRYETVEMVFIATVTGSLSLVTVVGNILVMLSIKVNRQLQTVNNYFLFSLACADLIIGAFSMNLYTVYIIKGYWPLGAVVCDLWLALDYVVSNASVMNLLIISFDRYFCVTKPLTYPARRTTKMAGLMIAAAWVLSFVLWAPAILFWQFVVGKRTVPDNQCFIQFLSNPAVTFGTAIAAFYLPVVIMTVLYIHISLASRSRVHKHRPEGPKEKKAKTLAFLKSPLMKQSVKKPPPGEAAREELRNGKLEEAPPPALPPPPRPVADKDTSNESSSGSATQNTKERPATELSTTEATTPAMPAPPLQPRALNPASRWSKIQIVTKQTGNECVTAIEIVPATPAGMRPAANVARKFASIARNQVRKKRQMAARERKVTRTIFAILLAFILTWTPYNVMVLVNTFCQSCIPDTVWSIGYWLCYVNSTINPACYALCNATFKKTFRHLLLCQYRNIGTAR
Compound,effect on,technique,tested at,inhibition [%]
Cc1ncc(C)n2nc(/C=C/c3nc(N4CCCC4)cc(N4CCOCC4)n3)nc12,ligand displacement,,10 µM,47
O=C(Nc1cccnn1)N1CCN([C@@H]2CCOc3cc(C(F)(F)F)ccc32)CC1,cell-free assay,,20 µM,15
N#CC1(c2ccccn2)CCN(Cc2cc(C(=O)O)c(=O)n3ccccc23)CC1,cell-free assay,,10 µM,-2.36
CN1CC[C@@]2(C)c3cc(OC(=O)Nc4ccccc4)ccc3N(C)[C@@H]12,ligand displacement,radioligand,10 µM,0.3
C[C@H](C(=O)N[C@H]1COc2ccccc2[C@@H]1S(C)(=O)=O)c1ccc(F)cc1,cell-free assay,,10 µM,6
COCc1c(-c2cc3cc(C)cc(OC)c3s2)c2c(N)ncnn2c1CN1CCNC(=O)C1,ligand displacement,radioligand,10 µM,6
c1ccc(C(NCCNC(c2ccccc2)c2ccccc2)c2ccccc2)cc1,cell-free assay,,10 µM,32
Cn1cncc1[C@@](O)(COc1ccc(C#N)cc1-c1ccc(OC(F)(F)F)cc1)c1ccc(C#N)cc1,ligand displacement,,10 µM,-9.7
